Consider one compound from ChEMBL document CHEMBL4376883, “Discovery and Optimization of Small Molecules Targeting the Protein-Protein Interaction of Heat Shock Protein 90 (Hsp90) and Cell Division Cycle 37 as Orally Active Inhibitors for the Treatment of Colorectal Cancer” (J Med Chem, 2020).

pIC50: −log10 of the molar value.

In data set [1] the test system is HCT-116. Kind of data set: Antiproliferative activity against human HCT116 cells measured after 72 hrs by CCK8 assay. Type of data set: functional, cell-based. The settings on record: HCT-116, 72 h. In short, it runs like this:
(§1)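 Cells grown in RPMI 1640 with 10% FBS at 37 °C, 5% CO2; STR-authenticated and mycoplasma-checked. Seeded at 3000-5000 cells/well and left 24 h. Serial compound dilutions added for 72 h, with matched DMSO as control. Viability read by CCK8 kit using the standard protocol. IC50 values derived from at least three parallel experiments.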

For another data set, the system named is A549. The data set is described as follows: Antiproliferative activity against human A549 cells measured after 72 hrs by CCK8 assay. It counts as functional, cell-based. The settings on record: A549, 72 h. The method in brief:
as §1
Background: Tetrazolium assays rely on reduction of a dye to a coloured formazan, in cell work by metabolically active cells.

The next data set concerns the target Heat shock protein HSP90 (Homo sapiens, UniProt P07900+P08238). The data set is described as follows: Inhibition of recombinant full-length HSP90 ATPase activity N-terminal domain (9 to 236 residues) (unknown origin) expressed in Escherichia coli BL21 (DE3) measured after 1 hr by ADP hunter plus assay.
Data set [2] is described as follows: Stability of the compound in mouse plasma assessed as parent compound remaining at 1 uM measured after 60 mins by LC-MS/MS analysis. Type of data set: ADME, cell-free. The settings on record: read-out: Stability. In short, it runs like this:
(§2)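 Compound diluted from 10 mM DMSO stock to 1 μM in mouse or human plasma and held at 37 °C in a water bath. Reactions were stopped with acetonitrile at 0, 10, 30, 60 and 90 min. Parent compound was quantified by LC-MS/MS as % remaining.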

Data set [3] is described as follows: Stability of the compound in mouse plasma assessed as parent compound remaining at 1 uM measured after 90 mins by LC-MS/MS analysis. Type of data set: ADME, cell-free. The note with it: read-out: Stability. In short, it runs like this:
as §2

Data set [4] is described as follows: Stability of the compound in human plasma assessed as parent compound remaining at 1 uM measured after 10 mins by LC-MS/MS analysis. It counts as ADME, cell-free. The note with it: read-out: Stability. The method in brief: as §2
Data set [5] is described as follows: Stability of the compound in human plasma assessed as parent compound remaining at 1 uM measured after 30 mins by LC-MS/MS analysis. It counts as ADME, cell-free. The settings on record: read-out: Stability. In short, it runs like this:
as §2

A short description of data set [6]: Stability of the compound in human plasma assessed as parent compound remaining at 1 uM measured after 60 mins by LC-MS/MS analysis. It counts as ADME, cell-free. The settings on record: read-out: Stability. The method in brief: as §2
Data set [7] can be described thus: Stability of the compound in human plasma assessed as parent compound remaining at 1 uM measured after 90 mins by LC-MS/MS analysis. It counts as ADME, cell-free. The note with it: read-out: Stability. The method in brief:
as §2

The nature of data set [8]: Half life in human liver microsomes at 10 uM preincubated for 5 mins followed by NADPH addition by LC-MS/MS analysis. It counts as ADME, Microsome. In short, it runs like this: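 Compound at 10 µM preincubated 5 min at 37 °C with human or mouse liver microsomes (0.5 mg/mL) in 100 mM phosphate, pH 7.4. Reaction started with 1 mM NADPH, stopped with cold acetonitrile, centrifuged and analysed by LC-MS/MS.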
(Microsomes from liver hold many membrane-bound enzymes, among them those of drug oxidation.)

Data set [9] in a line: Effect on HSP70 in human HCT116 cells at 10 uM measured up to 48 hrs by Western blot analysis. Type of data set: cell-based. The method in brief:
(§3)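 HCT116 cells treated with 0, 1, 5 or 10 µM for 24 h, or with 10 µM for 0, 4, 12, 24 or 48 h. Lysates separated by SDS-PAGE and blotted. Membranes blocked in 5% milk, primary antibodies overnight at 4 °C, HRP secondaries, chemiluminescent detection.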

Data set [10] deals with HCT-116. The data set is described as follows: Effect on CDC37 expression in human HCT116 cells up to 10 uM measured after 24 hrs by Western blot analysis. The settings on record: hct-116, 24 h. Type of data set: cell-based. The method in brief:
as §3

The subject of data set [11] is HCT-116. The data set is described as follows: Effect on total phosphorylated CDC37 expression in human HCT116 cells up to 10 uM measured after 24 hrs by Western blot analysis. Type of data set: ADME, cell-based. The settings on record: hct-116, 24 h. In short, it runs like this:
as §3
Background: Immunoblotting shows a protein as a band on a membrane.

Data set [12] deals with HCT-116. The data set is described as follows: Effect on CDC37 expression in human HCT116 cells at 10 uM measured up to 48 hrs by Western blot analysis. Type of data set: cell-based. The settings on record: hct-116, 48 h. The method in brief:
as §3

Data set [13] in a line: Half life in plasma of human HCT116 cells xenografted BALB/c mouse at 80 mg/kg, po administered as single dose by LC-MS/MS analysis. It counts as ADME, organism-based. The method in brief: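 Single oral dose of 80 mg/kg given to BALB/c nude mice (n = 6 per group) carrying flank HCT116 xenografts. Blood and tumor were collected at 0, 0.25, 0.5, 1, 2, 4, 8, 12 and 24 h. Blood went into heparinized tubes and was spun at 3000 rpm for 10 min to give plasma. Samples were stored at -80 °C, then drug levels in plasma and tumor were measured by LC-MS/MS.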

The nature of data set [14]: AUC (0 to t) in plasma of human HCT116 cells xenografted BALB/c mouse at 80 mg/kg, po administered as single dose by LC-MS/MS analysis. Type of data set: ADME, organism-based. In short, it runs like this:
(§4)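 Tumour-bearing mice (n = 6 per group) given one oral dose of 80 mg/kg. Blood and tumour collected into heparinized tubes at 0, 0.25, 0.5, 1, 2, 4, 8, 12 and 24 h. Plasma obtained by centrifugation at 3000 rpm for 10 min. Samples stored at -80 °C and quantified by LC-MS/MS.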

The nature of data set [15]: AUC (0 to t) in tumor of human HCT116 cells xenografted BALB/c mouse at 80 mg/kg, po administered as single dose by LC-MS/MS analysis. Type of data set: ADME, organism-based, Neoplasm. In short, it runs like this: as §4
Data set [16] can be described thus: Apparent oral clearance in tumor of human HCT116 cells xenografted BALB/c mouse at 80 mg/kg administered as single dose by LC-MS/MS analysis. Type of data set: ADME, organism-based, Neoplasm. In short, it runs like this: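 Xenograft mice (n = 6 per group) received a single 80 mg/kg oral dose. Plasma and tumour were sampled over 0–24 h into heparinized tubes and analysed by LC-MS/MS.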

Data set [17] can be described thus: Half life in plasma of human HCT116 cells xenografted BALB/c mouse at 80 mg/kg administered as single dose by LC-MS/MS analysis.

Regarding `Cc1cc(C)c(S(=O)(=O)N(CC(=O)O)c2ccc(Nc3ccnc(N4CCNCC4)n3)cc2)c(C)c1`, the pIC50 in the data set with HCT-116 [1] was 5.76; in the data set on A549, under 4.30. For the same compound, the IC50 at Heat shock protein HSP90 was over 100 µM. For the same compound, the figures for the remaining at 1 h, 1 µM in data set [2] and in data set [6] were 101% and 102%, respectively. For the same compound, the remaining at 1.5 h, 1 µM came to 105% in data set [3] and 103% in data set [7]. The remaining at 10 min, 1 µM in data set [4] came out at 98%. In addition, in [5], the remaining at 0.5 h, 1 µM was 104%. In data set [8], the half-life at 10 µM was determined as 2.08 h. In addition, the Activity result (in data set [9]; in the data set on HCT-116 [10]; with HCT-116 [11]; in the data set with HCT-116 [12]) was “Non-Toxic” each time. Besides, the half-life in data set [13] is 1.46 h. Also, the AUC(0-t) in [14] turned out to be 533 µg·h/mL; in data set [15], 132 µg·h/mL. Further, in data set [16], the CL/F is 9.93 mL/min/kg. The compound further came in with a T1/2 in data set [17] of 1.46 h.

As usually defined, the pIC50 is the negative decadic logarithm of the IC50, by convention in mol/L. As usually defined, the IC50 is the concentration needed to halve the response being measured. The half-life is the time needed for the level to fall by half in the phase considered. Low readings indicate fast loss, high ones slow loss. In general, AUC(0-t) refers to the area under the concentration-time curve up to a stated or last time point. Higher therefore signals high exposure. By CL/F is commonly meant clearance divided by bioavailability, as obtained after extravascular dosing.
